Cardiac RTF inh: cardiac RTF calcium desensitization; P19429+P45379; IANBD-labeled cardiac RTF, Ca2+ fluorescence; inhibition, % at 7.15 µM; hit rate 0.12% among 340,000; AID 493244;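 active = inhibition above the mean inhibition of all tested compounds plus 3 SD, cut at about 17% in these data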;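 note: assay run at fixed EC70 calcium of 1.6 mM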
DDE Tn7 FP inh: DD(E)-Tn7 binding inhibition, primary FP screen; hit rate 0.13% among 370,000; AID 720508; FP displacement of FITC-Tn7 peptide from fibrin DD(E); 0% = median of compound wells per plate; inhibition, % at 8.3 µM; P02675;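 active = inhibition above the mean of compounds falling within the control limits plus 3 SD of them, cut at about 14% in these data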
Target sequence (P02675 whole entry, looked up): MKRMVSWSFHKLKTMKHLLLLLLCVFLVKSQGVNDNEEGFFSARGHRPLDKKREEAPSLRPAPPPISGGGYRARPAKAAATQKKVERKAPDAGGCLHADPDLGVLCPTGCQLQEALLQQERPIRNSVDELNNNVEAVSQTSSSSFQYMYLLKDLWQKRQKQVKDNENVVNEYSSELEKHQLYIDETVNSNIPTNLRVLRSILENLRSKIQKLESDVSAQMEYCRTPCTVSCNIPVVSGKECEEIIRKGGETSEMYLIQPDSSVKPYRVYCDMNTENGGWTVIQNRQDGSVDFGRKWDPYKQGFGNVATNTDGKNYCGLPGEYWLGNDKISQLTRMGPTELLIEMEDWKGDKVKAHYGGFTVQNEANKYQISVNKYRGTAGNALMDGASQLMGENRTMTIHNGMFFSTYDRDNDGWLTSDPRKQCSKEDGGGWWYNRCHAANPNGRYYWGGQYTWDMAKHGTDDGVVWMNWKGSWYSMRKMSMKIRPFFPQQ
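Also added: labelled Tn7 tracer, 0.1 µM; Assay system: human fibrin DD(E) protein; Amount: 2 µM fibrin DD(E); Schedule: 10 min compound pre-incubation, 3 h probe incubation at room temperature; Repeats: one replicate per compound; Read-out basis: percent inhibition; Measured by: fluorescence polarization of the labelled Tn7 tracer.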
CRFBP-R2 block: antagonists of CRF-binding protein/CRF-R2 receptor complex. HEK293 CRF-R2/CRF-BP, CRF-induced calcium fluorescence. inhibition, % at 11.8 µM. hit rate 0.59% among 350,000. AID 588475;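 active = inhibition of the ligand-induced calcium signal above about 50% at the single tested concentration, limit read from the data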
Tn6 DDE FP: DD(E)-Tn6 binding inhibition, primary FP screen. inhibition, % at 8.3 µM. Fibrin DD(E) TRITC-Tn6 fluorescence polarization displacement. hit rate 0.21% among 370,000;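 active = inhibition above a per-campaign cutoff: mean of compounds within control limits plus 3 SD, cut at about 15% in these data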
cardiac RTF act: cardiac RTF calcium sensitization. P19429+P45379. IANBD-labeled TnC RTF fluorescence at EC20 calcium; 0% EC20 calcium, 100% full calcium. activation, % at 7.2 µM. hit rate 0.24% among 340,000. AID 493008;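 active = activation above the mean over all tested compounds plus 3 SD, cut at about 30% in these data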;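 note: rise in fluorescence read as greater calcium sensitivity of cardiac thin filaments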
CRFR2-BP ag: CRF-BP/CRF-R2 complex agonism; activation, % at 13.2 µM; hit rate 0.46% among 350,000; HEK293 CRF-R2/CRF-BP, calcium dye fluorescence (FLIPR); percent of saturating CRF peptide response;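 active = activation of at least 50%, plus an integration ratio under a set limit after plate pattern correction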
RTF Ca inh conf: cardiac RTF calcium sensitivity inhibition, confirmation. AID 504635. hit rate 8% among 360. reconstituted cardiac thin filaments, calcium sensitivity fluorescence. shares compounds with Cardiac RTF inh. inhibition, % at 7.15 µM; in the data active = inhibition above about 18%
DDE Tn7 confirm: confirmation of inhibitors of Tn7 binding to human fibrin DD(E); shares compounds with DDE Tn7 FP inh; FP displacement of TRITC-Tn7 peptide from DD(E); 0% set at plate's compound-well median; inhibition, % at 8.3 µM; hit rate 5% among 460;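 active = inhibition above the campaign cutoff, the mean of compounds within control limits plus 3 SD, cut at about 14% in these data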;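 note: displacers lower polarization since freed probe rises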
Tn7 DDE ctr: counter-screen hit for Tn7 peptide-fibrin DD(E) binding disruption. shares compounds with DDE Tn7 FP inh. TRITC-Tn7 probe displacement, fluorescence polarization. inhibition, % at 8.3 µM. hit rate 3% among 460. AID 720633;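 active = inhibition above the cutoff, the mean of compounds lying between the control bounds plus 3 SD of those compounds, cut at about 17% in these data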
Tn6 DDE ctr: counter-screen for inhibitors of Tn6 peptide binding to fibrin DD(E); shares compounds with Tn6 DDE FP; TRITC-Tn6 fluorescence polarization displacement; 0% = median of compound wells, not DMSO; inhibition, % at 8.3 µM; hit rate 2% among 680; AID 720621;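 active = inhibition above the mean of test compounds lying between the control limits plus 3 SD of those, cut at about 14% in these data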
DDE Tn6 confirm: DD(E)-Tn6 binding inhibition, FP confirmation | shares compounds with Tn6 DDE FP | FP displacement of TRITC-Tn6 peptide from DD(E); 0% = per-plate median of test wells | inhibition, % at 8.3 µM | hit rate 10% among 680 | AID 720631;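 active = inhibition above the mean of compounds lying within the control limits plus 3 SD, cut at about 16% in these data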
Large screens that a line does not name were inactive (follow-up assays come after a bar, where shown). Shown are actives, neighbours in structure and some others; about 1.4% of the full set was active somewhere.

Nc1ccc2ccc3cccc[n+]3c2c1	DDE Tn7 FP inh 70, cardiac RTF act 743, CRFR2-BP ag 163 | DDE Tn7 confirm 25 | Tn7 DDE ctr inactive
FC(F)(F)c1cccc(NC2=NCCCS2)c1	DDE Tn7 FP inh 14 | DDE Tn7 confirm inactive | Tn7 DDE ctr inactive
O=[N+]([O-])c1ccc(N2CCCCCC2)c2nonc12	Tn6 DDE FP 85, cardiac RTF act 316, CRFR2-BP ag 191 | Tn6 DDE ctr inactive | DDE Tn6 confirm 66
CCNC(=O)C1OC(n2cnc3c(N)ncnc32)C(O)C1O (stereo not drawn)	Tn6 DDE FP 16 | Tn6 DDE ctr inactive | DDE Tn6 confirm inactive
CC(=O)c1c(C)[nH]c(C(=O)N2CCC3(CC2)OCCO3)c1C	none
Fc1ccc(C(OCCN2CCN(CCCc3ccccc3)CC2)c2ccc(F)cc2)cc1	Cardiac RTF inh 17 | RTF Ca inh conf inactive
CN(c1ccc(O)cc1)c1ccc([N+](=O)[O-])c2nonc12	none (no result: Cardiac RTF inh, cardiac RTF act)
Cc1c(N=Nc2c(O)n(Cc3ccccc3)c(=O)[nH]c2=O)c(=O)n(-c2ccccc2)n1C	none
c1ccc(CCCN2CCN(CCOC(c3ccccc3)c3ccccc3)CC2)cc1	none
O=c1cc(C(F)(F)F)c2cc3c4c(c2o1)CCCN4CCC3	DDE Tn7 FP inh 33, cardiac RTF act 545, CRFR2-BP ag 173 | DDE Tn7 confirm inactive | Tn7 DDE ctr inactive
CC(=O)O[C@H]1CC[C@@]2(C)C(=CC(=O)C3C2CC[C@@]2(C)C3C[C@H](OC(C)=O)[C@@H]2OC(C)=O)C1 (stereo partly drawn)	none
O=[N+]([O-])c1ccc(NCc2ccccc2)c2nonc12	DDE Tn7 FP inh 61, Tn6 DDE FP 21, CRFR2-BP ag 493 (no result: Cardiac RTF inh, cardiac RTF act) | DDE Tn7 confirm 46 | Tn7 DDE ctr 27 | Tn6 DDE ctr 46 | DDE Tn6 confirm 27
Cc1cccc2c1N(N=O)CCC2	none
Cn1nc(-c2ccc(OCC(=O)N3CCN(Cc4ccccc4)CC3)cc2)c2ccccc2c1=O	none
Cc1nn(Cc2ccccc2)c(C)c1C(=O)O	none
CNCC(=O)c1ccccc1	none (no result: Cardiac RTF inh, DDE Tn7 FP inh, Tn6 DDE FP, cardiac RTF act)
NN=C1C(Cl)=C(Cl)C(Cl)=C1Cl	none (no result: Cardiac RTF inh, cardiac RTF act)
Nc1ccc2nonc2c1[N+](=O)[O-]	DDE Tn7 FP inh 20, cardiac RTF act 102, CRFR2-BP ag 70 | DDE Tn7 confirm inactive | Tn7 DDE ctr inactive
COc1cccc2c1C(=O)c1c(O)c3c(c(O)c1C2=O)CC(O)(C(C)=NO)CC3OC1CC(N)C(O)C(C)O1 (stereo not drawn)	DDE Tn7 FP inh 21, Tn6 DDE FP active, cardiac RTF act 166 | DDE Tn7 confirm inactive | Tn7 DDE ctr 93 | Tn6 DDE ctr inactive | DDE Tn6 confirm 93
Cc1ccccc1-n1c(O)c(C=NCCN2CCOCC2)c(=O)[nH]c1=O	none
C[n+]1c(-c2ccccc2)c2cc(N)ccc2c2ccc(N)cc21	DDE Tn7 FP inh 22, Tn6 DDE FP 49 | DDE Tn7 confirm inactive | Tn7 DDE ctr 124 | Tn6 DDE ctr inactive | DDE Tn6 confirm 124

Screening results from PubChem.
